The values that follow come from ChEMBL document CHEMBL4177561, “Development of Selective, Orally Active GPR4 Antagonists with Modulatory Effects on Nociception, Inflammation, and Angiogenesis” (J Med Chem, 2017).

Series [1] is described as follows: Clearance in Sprague-Dawley rat at 1 mg/kg, iv. The class given is ADME, organism-based. To be noted: in vivo. The method in brief: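 Female Sprague-Dawley rats with femoral artery and vein catheters received a single iv dose of 1 mg/kg in NMP:PEG200 (30:70). Clearance is the mean ± SD of four animals.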
The test system of a further series is Rattus norvegicus. Nature of the series: Dose normalized AUC in Sprague-Dawley rat at 3 mg/kg, po. Type of series: ADME, organism-based. Conditions: in vivo. The gist of the method:
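Catheterized female Sprague-Dawley rats received a single oral dose of 3 mg/kg as a suspension in CMC:water:Tween 80 (0.5:99:0.5). This followed a 48 h wash-out after iv dosing in the same animals.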

A short description of series [2]: Drug level in blood of methylated BSA and complete Freund's adjuvant sensitized Lewis rat antigen-induced arthritis model at 30 mg/kg, po bid for 7 days and measured 2 hrs post dose. To be noted: read-out: Drug uptake. The class given is ADME, organism-based. The gist of the method:
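Lewis rat AIA model, 30 mg/kg po bid. Blood concentration was measured on day 7 at 2 h post dose. Values are the mean of n = 5.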

A short description of series [3]: Drug level in blood of FVB mouse chamber implant model at 30 mg/kg, po bid for 4 days measured at 16 hrs on day 4. Conditions: read-out: Drug uptake.
Series [4] is described as follows: Drug level in blood of FVB mouse chamber implant model at 30 mg/kg, po bid for 4 days measured at 2 hrs on day 4. Conditions: read-out: Drug uptake.

SMILES strings stand for the structures.

With `CCc1nn2c(C)cc(C)nc2c1Cc1ccc(CCCN2CCN(C(C)C)CC2)cc1`, in series [1], the clearance (in general, the volume of plasma or blood freed of the substance per unit of time) amounted to 29 mL/min/kg. The AUC/dose with Rattus norvegicus came out at 1.1 µmol·h/L.

`CCc1nn2c(C)cc(C)nc2c1Cc1ccc(/C=C/CN2CCN(C(C)C)CC2)cc1` displayed a clearance in series [1] of 12 mL/min/kg. This molecule displayed an AUC/dose in the series with Rattus norvegicus of 3.2 µmol·h/L.

In turn, `CCc1nn2c(C)cc(C)nc2c1Cc1ccc(CCC(O)C2CCNCC2)cc1` (centres undefined) had a clearance in series [1] of 31 mL/min/kg. The same molecule yielded an AUC/dose with Rattus norvegicus of 0.49 µmol·h/L.

In series [1], `CCc1nn2c(C)cc(C)nc2c1Cc1ccc(/C=C/CN2CCNC(=O)C2)cc1` displayed a clearance of 4 mL/min/kg. Besides, the AUC/dose in the series on Rattus norvegicus was found to be 13.6 µmol·h/L. Moreover, in series [2], the concentration at 2 h was found to be 23 µM.

Turning to `CCc1nn2c(C)cc(C)nc2c1Cc1ccc(/C=C/CN2CCN(C[C@@H](O)CO)CC2)cc1`, the clearance in series [1] was 11 mL/min/kg. This molecule also came in with an AUC/dose in the series on Rattus norvegicus of 5.1 µmol·h/L.

In the case of `CCc1nn2c(C)cc(C)nc2c1Cc1ccc(CCC(=O)N2CCNCC2)cc1`, the clearance in series [1] came out at 28 mL/min/kg. For the same molecule, in the series with Rattus norvegicus, the AUC/dose turned out to be 1.2 µmol·h/L.

Regarding `CCc1nn2c(C)cc(C)nc2c1Cc1ccc(-c2nnc(C3CCNCC3)o2)cc1`, the concentration at 16 h in series [3] worked out at 0.09 µM. This molecule also displayed a clearance in series [1] of 6 mL/min/kg. This molecule also gave an AUC/dose in the series on Rattus norvegicus of 6.7 µmol·h/L. Moreover, the concentration at 2 h in series [4] came out at 9.03 µM.

Molecule `CCc1nn2c(C)cc(C)nc2c1Cc1ccc(CCCC2(O)CCNCC2)cc1` gave a clearance in series [1] of 49 mL/min/kg. Further, in the series with Rattus norvegicus, the AUC/dose came to 0.53 µmol·h/L.
